Measurements reported in ChEMBL document CHEMBL3085690, “Naturally occurring antimicrobial peptide OH-CATH30 selectively regulates the innate immune response to protect against sepsis” (J Med Chem, 2013).
The source made the active and inactive calls. The rule behind the calls is not given here. Peptide text beside a SMILES is read from it.

Experiments:
[1] = tested on: PBMC; experiment: Increase of cytokine production in human PBMC by qRT-PCR analysis; assay type: functional, cell-based
[2] = tested on: Mus musculus; experiment: Stimulation of innate immune response in Kunming mouse assessed as protection against Staphylococcus aureus ATCC 25923-induced mortality by measuring survival rate at 10 mg/kg, ip administered 5 hrs before bacterial infection measured up to 7 days; assay type: functional; settings: route intraperitoneal
In short: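 Female Kunming mice (18−22 g) received a single ip dose in sterile saline 5 h before ip challenge with P. aeruginosa 27853 (8 × 10^7 CFU/mouse; n = 8) or S. aureus 25923 (2 × 10^8 CFU/mouse; n = 10). Mice were checked every 6 h for up to 7 days, with a humane end point. Curves were compared by log-rank test.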

[3] = tested on: BMDM; experiment: Increase of CXCL2 production in mouse BMDM after 6 hrs by ELISA in presence of CD14 Ab; assay type: functional
[4] = Increase of CXCL2 production in mouse BMDM after 6 hrs by ELISA in presence of MEK1/2 inhibitor U0126; assay type: functional
[5] = tested on: Mus musculus; experiment: Stimulation of innate immune response in Kunming mouse infected with Staphylococcus aureus ATCC 25923 assessed as reduction of bacterial burden in peritoneal lavage by measuring survival rate at 10 mg/kg, ip administered 5 hrs before bacterial infection measured up to 7 days; assay type: functional, organism-based; set-up: dose 10 mg/kg
In short: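 Peptide at 10 mg/kg ip was given 5 h before ip challenge with E. coli 25922 (2.5 × 10^8 CFU), P. aeruginosa 27853 (8 × 10^7 CFU) or S. aureus 25923 (2 × 10^8 CFU) per mouse. Viable bacteria were counted in peritoneal lavage collected in 2 mL of cold saline (n = 7, 6 and 8 respectively; unpaired t test). Survival was recorded for up to 7 days.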

[6] = tested on: Mus musculus; experiment: Stimulation of innate immune response in Kunming mouse infected with Pseudomonas aeruginosa ATCC 27853 assessed as effect on IL-6 production in peritoneal lavage at 10 mg/kg, ip after 5 hrs by ELISA; assay type: functional, organism-based; set-up: dose 10 mg/kg
[7] = molecular target: Transcription factor p65 (Mus musculus) (UniProt Q04207); experiment: Activation of NFkappaB in mouse BMDM assessed as degradation of IkappaBalpha at 10 ug/ml after 15 to 30 mins by Western blotting
In short: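 BMDMs (bone marrow cells grown in RPMI 1640 with 10% FCS and 20% L929-conditioned medium) stimulated, then lysates run on 10% SDS-PAGE and transferred to PVDF. Membranes blocked with 5% BSA and probed with phospho-ERK1/2 and total ERK1/2 antibodies, or with anti-IκBα. HRP anti-rabbit secondary, chemiluminescent detection.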

[8] = tested on: Mus musculus; experiment: Stimulation of innate immune response in Kunming mouse assessed as increase of CCL2 level in peritoneal lavage at 10 mg/kg, ip after 5 hrs; assay type: functional, organism-based; set-up: dose 10 mg/kg
In short: (§1)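 Female Kunming mice (18−22 g) received a single ip injection of peptide at 10 mg/kg in sterile saline. Peritoneal lavage was collected in 2 mL of cold sterile saline 5 h later, and cytokines and chemokines were measured by ELISA. Data are mean ± SD from four mice, compared by unpaired t test.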

[9] = tested on: BMDM; experiment: Increase of CXCL2 production in mouse BMDM after 6 hrs by ELISA in presence of KN-62; assay type: functional
[10] = Cytotoxicity against mouse BMDM at 5 to 20 ug/ml by LDH release assay
[11] = Increase of CXCL2 protein level in mouse BMDM at 10 ug/ml after 18 hrs by ELISA; assay type: functional
In short: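 Bone marrow-derived macrophages (RPMI 1640, 10% FCS, 20% L929-conditioned medium) stimulated with peptide for 18 h. Cytokines and chemokines in culture supernatant quantified by sandwich ELISA. Mean ± SD from three independent experiments, unpaired t test.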

[12] = tested on: Mus musculus; experiment: Stimulation of innate immune response in neutropenic Kunming mouse infected with Pseudomonas aeruginosa ATCC 27853 assessed as increase of resident monocytes/macrophagess in peritoneal lavage at 10 mg/kg, ip; assay type: functional, organism-based; set-up: dose 10 mg/kg
In short: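 Mice were made neutropenic with ip cyclophosphamide, 150 mg/kg on day 0 and 100 mg/kg on day 3. They were then injected ip with peptide at 10 mg/kg. Peritoneal cells were collected up to 24 h afterwards and typed by flow cytometry after GR1/F4/80 staining.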

[13] = tested on: Mus musculus; experiment: Stimulation of innate immune response in Kunming mouse assessed as increase of IL-1beta level in peritoneal lavage at 10 mg/kg, ip after 5 hrs; assay type: functional, organism-based; set-up: dose 10 mg/kg; in short: as §1
[14] = tested on: Mus musculus; experiment: Stimulation of innate immune response in Kunming mouse assessed as protection against Escherichia coli ATCC 25922-induced mortality by measuring survival rate at 10 mg/kg, ip administered 3 hrs after bacterial infection measured up to 7 days; assay type: functional, organism-based; set-up: dose 10 mg/kg
In short: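 Female Kunming mice were challenged ip with E. coli 25922 at 2.5 × 10^8 CFU/mouse (n = 10). Peptide at 10 mg/kg in sterile saline was given ip at −24 h or +3 h relative to inoculation. Mice were monitored every 6 h and mortality was recorded for up to 7 days, with humane end points. Survival curves were compared by log-rank test.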

[15] = tested on: BMDM; experiment: Induction of CXCL11 mRNA up-regulation in mouse BMDM at 20 ug/ml after 3 hrs by qRT-PCR analysis; assay type: functional
In short: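 Murine BMDMs stimulated with peptide, then target mRNA quantified by qRT-PCR. Expression normalized to GAPDH, with untreated cells set to 1.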

[16] = tested on: Mus musculus; experiment: Stimulation of innate immune response in Kunming mouse assessed as protection against drug-resistant Pseudomonas aeruginosa-induced mortality by measuring survival rate at 10 mg/kg, ip administered 5 hrs before bacterial infection measured up to 7 days; assay type: functional; settings: route intraperitoneal
In short: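 Female Kunming mice (18−22 g) were dosed ip in sterile saline at 10 mg/kg, 5 h before ip challenge with clinical drug-resistant isolates: E. coli (n = 12), P. aeruginosa (n = 10) or S. aureus (n = 15). Survival was recorded for up to 7 days, with checks every 6 h and euthanasia by CO2 at the humane end point.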

[17] = tested on: THP-1; experiment: Increase of cytokine production in PMA-differentiated human THP1 cells by ELISA; assay type: functional, cell-based
[18] = tested on: Mus musculus; experiment: Stimulation of innate immune response in Kunming mouse assessed as increase of CXCL2 level in peritoneal lavage at 10 mg/kg, ip after 5 hrs; assay type: functional, organism-based; set-up: dose 10 mg/kg; in short: as §1

Chain of Transcription factor p65 (Mus musculus) (Q04207 whole entry): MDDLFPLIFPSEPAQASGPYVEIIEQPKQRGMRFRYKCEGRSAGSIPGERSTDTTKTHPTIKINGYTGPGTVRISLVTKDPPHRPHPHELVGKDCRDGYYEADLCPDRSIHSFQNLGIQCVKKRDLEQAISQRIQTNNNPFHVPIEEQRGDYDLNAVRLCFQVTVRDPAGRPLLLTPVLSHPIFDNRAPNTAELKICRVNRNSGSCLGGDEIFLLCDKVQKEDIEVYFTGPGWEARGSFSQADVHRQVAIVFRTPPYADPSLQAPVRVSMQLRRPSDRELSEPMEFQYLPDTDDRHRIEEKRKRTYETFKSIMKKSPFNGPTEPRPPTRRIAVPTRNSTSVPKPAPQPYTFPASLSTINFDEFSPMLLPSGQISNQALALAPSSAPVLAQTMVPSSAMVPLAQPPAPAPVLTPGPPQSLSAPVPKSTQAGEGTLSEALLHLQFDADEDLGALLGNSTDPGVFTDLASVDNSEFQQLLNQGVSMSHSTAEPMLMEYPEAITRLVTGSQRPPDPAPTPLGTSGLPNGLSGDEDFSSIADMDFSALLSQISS

CC[C@H](C)[C@H](NC(=O)[C@@H](NC(=O)[C@H](CCCNC(=N)N)NC(=O)[C@@H]1CCCN1C(=O)[C@H](CCCCN)NC(=O)[C@H](CCCCN)NC(=O)[C@H](Cc1ccccc1)NC(=O)[C@H](Cc1ccccc1)NC(=O)[C@H](CCCCN)NC(=O)[C@H](CCCCN)NC(=O)[C@H](C)NC(=O)[C@H](CCCNC(=N)N)NC(=O)[C@H](CCCCN)NC(=O)[C@H](CCCCN)NC(=O)[C@@H](NC(=O)[C@H](CO)NC(=O)[C@H](CC(N)=O)NC(=O)[C@H](CCCCN)NC(=O)[C@H](CC(C)C)NC(=O)[C@H](CCCCN)NC(=O)[C@H](CCCCN)NC(=O)[C@H](Cc1ccccc1)NC(=O)[C@H](Cc1ccccc1)NC(=O)[C@@H](N)CCCCN)C(C)C)C(C)C)C(=O)NCC(=O)N[C@H](C(=O)N[C@@H](CO)C(=O)N[C@H](C(=O)N1CCC[C@H]1C(=O)N[C@@H](Cc1ccccc1)C(=O)O)[C@@H](C)CC)C(C)C (H-KFFKKLKNSVKKRAKKFFKKPRVIGVSIPF-OH)
Activity [1]: Active
survival at 10 mg/kg [2]: > 60%
Activity [3]: Active
Activity [4]: 979.6 pg/mL
Activity [5]: Active
Activity [6]: inactive
Activity [7]: inactive
Activity [8]: Active
Activity [9]: Active
Activity [10]: Non-toxic
Activity [11]: 1450 pg/mL
Activity [12]: Active
Activity [13]: inactive
Activity [14]: Active
Activity [15]: Active
survival at 10 mg/kg [16]: 95%
Activity [17]: Active
Activity [18]: Active
